Data set [1] can be described thus: Oral bioavailability in Sprague-Dawley rat at 5 mg/kg. The format is ADME, organism-based. To be noted: in vivo. An outline of the steps: (§1)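 Overnight-fasted Sprague-Dawley rats (n = 3) received a single 5 mg/kg iv or oral dose in DMSO/PEG400 (1:9, v/v). Mean concentrations were fitted multiexponentially. AUC₀₋ₜ was calculated by linear trapezoidal rule and extrapolated to infinity using Cₜ divided by the terminal rate constant.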

Data set [2] in a line: Inhibition of HCV1a H77 NS5B assessed as [3H]UTP incorporation into RNA by scintillation counting. Further details: species or system Hepatitis C virus (isolate H77). An outline of the steps: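 Two-fold serial inhibitor dilutions were preincubated for 15 min at room temperature with NS5B (genotype 1a H77 or genotype 1b BK, 20-50 nM) in 20 mM Tris-Cl pH 7.4, 2 mM MnCl₂, 1 mM DTT, 1 mM EDTA and 60-125 µM GTP. Reactions were started with 20 µM CTP, 20 µM ATP, 1 µM ³H-UTP, 5 nM template RNA and RNase inhibitor, then run 2-4 h at room temperature.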

Data set [3] relates to Hepatitis C virus. In words: Antiviral activity against HCV1a H77 assessed as inhibition of viral replication by cell-based replicon assay. The format is functional, organism-based, Hepacivirus hominis. The following applies: genotype 1a H77. The gist of the method: (§2)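 Stable luciferase-reporter subgenomic replicon Huh-7 lines (1a H77; 1b Con1) were seeded at 5000 cells/well in DMEM with 5% FBS. The next day an eight-point half-log dilution series was added from DMSO stocks. After 3 days the cells were lysed, luciferin was added and luminescence was read. EC₅₀ came from percent inhibition of replication at each concentration.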
On the technique in general: A replicon is a self-replicating genome or part of one, used to study replication in cells.

Data set [4] can be described thus: Clearance in Sprague-Dawley rat at 5 mg/kg, iv. Further details: dose 5 mg/kg, route intravenous. To be noted: in vivo. The format is ADME, organism-based. The gist of the method:
as §1

Data set [5] in a line: Half life in Sprague-Dawley rat at 5 mg/kg, iv. The format is ADME, organism-based. Set-up: dose 5 mg/kg, route intravenous. The following applies: in vivo. The gist of the method:
as §1

Data set [6] can be described thus: AUC (0 to infinity) in Sprague-Dawley rat at 5 mg/kg, po. The format is ADME, organism-based. Set-up: time infinity, dose 5 mg/kg, route oral. The following applies: plasma. An outline of the steps:
as §1

Data set [7] can be described thus: Cmax in Sprague-Dawley rat at 5 mg/kg, po. The format is ADME, organism-based. Further details: dose 5 mg/kg, route oral. To be noted: in vivo. The gist of the method: as §1
For the next data set, the target named is Genome polyprotein (Hepatitis C virus genotype 1b (isolate Con1) (HCV), UniProt Q9WMX2). Description: Inhibition of HCV1b Con1 NS5B assessed as [3H]UTP incorporation into RNA by scintillation counting.
Sequence of Genome polyprotein (Q9WMX2 2420-3010 limits assumed): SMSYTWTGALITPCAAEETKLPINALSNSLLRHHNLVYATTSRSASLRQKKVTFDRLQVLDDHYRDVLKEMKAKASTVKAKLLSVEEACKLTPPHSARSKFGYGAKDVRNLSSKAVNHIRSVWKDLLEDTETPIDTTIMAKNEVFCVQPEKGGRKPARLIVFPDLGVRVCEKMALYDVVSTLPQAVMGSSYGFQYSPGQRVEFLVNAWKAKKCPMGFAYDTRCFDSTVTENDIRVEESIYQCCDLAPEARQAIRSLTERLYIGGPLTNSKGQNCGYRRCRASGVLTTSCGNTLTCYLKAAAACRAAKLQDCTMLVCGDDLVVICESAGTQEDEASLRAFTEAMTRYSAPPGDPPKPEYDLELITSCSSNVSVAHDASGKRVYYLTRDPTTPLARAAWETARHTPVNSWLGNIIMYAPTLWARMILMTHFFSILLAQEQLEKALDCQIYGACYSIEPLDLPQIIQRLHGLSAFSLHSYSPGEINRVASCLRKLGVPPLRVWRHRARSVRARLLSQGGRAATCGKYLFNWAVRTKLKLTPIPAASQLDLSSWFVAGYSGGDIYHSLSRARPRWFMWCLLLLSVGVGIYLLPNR
For data set [8], the system named is Hepatitis C virus. In words: Antiviral activity against HCV1a H77 infected in human Huh7 cells assessed as inhibition viral subgenomic replication. The format is functional, organism-based, Hepacivirus hominis. The following applies: genotype 1a H77, Huh-7. The gist of the method: as §2
Data set [9] relates to Hepatitis C virus. In words: Antiviral activity against HCV1b Con1 infected in human Huh7 cells assessed as inhibition viral subgenomic replication. The following applies: isolate Con1, Huh-7. The format is functional, organism-based, Hepacivirus hominis. An outline of the steps:
as §2

The test system of data set [10] is Hepatitis C virus. In words: Antiviral activity against HCV1b Con1 infected in human Huh7 cells assessed as inhibition viral subgenomic replication […]. The format is functional, organism-based, Hepacivirus hominis. The following applies: isolate Con1, Huh-7.
The nature of data set [11]: Drug level in Sprague-Dawley rat liver at 5 mg/kg, po after 1 hr. Set-up: dose 5 mg/kg, route oral. The format is ADME, organism-based. To be noted: read-out: Drug uptake. An outline of the steps: (§3)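 Sprague-Dawley rats were given 5 mg/kg orally in DMSO/PEG400 (1:9, v/v). Separate animals were sampled for liver and plasma at 1, 6 and 12 h. Drug in liver (µg/g) and in plasma was measured by LC-MS, and liver/plasma ratios were taken at each time.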

A short description of data set [12]: Drug level in Sprague-Dawley rat liver at 5 mg/kg, po after 6 hrs. Further details: dose 5 mg/kg, route oral. The following applies: read-out: Drug uptake. The format is ADME, organism-based. An outline of the steps: as §3
Data set [13] is described as follows: Drug level in Sprague-Dawley rat liver at 5 mg/kg, po after 12 hrs. The format is ADME, organism-based. Further details: dose 5 mg/kg, route oral. To be noted: read-out: Drug uptake. An outline of the steps: as §3
Data set [14] in a line: Ratio of drug level in liver to plasma of Sprague-Dawley rat at 5 mg/kg, po after 1 hr. The format is ADME, organism-based. Further details: dose 5 mg/kg, route oral. To be noted: liver and plasma. The gist of the method:
as §3

Data set [15] is described as follows: Ratio of drug level in liver to plasma of Sprague-Dawley rat at 5 mg/kg, po after 6 hrs. The format is ADME, organism-based. Set-up: dose 5 mg/kg, route oral. To be noted: liver and plasma. The gist of the method: as §3
The nature of data set [16]: Ratio of drug level in liver to plasma of Sprague-Dawley rat at 5 mg/kg, po after 12 hrs. The format is ADME, organism-based. Further details: dose 5 mg/kg, route oral. To be noted: liver and plasma. An outline of the steps: as §3

From ChEMBL document CHEMBL1138515, “Synthesis and biological characterization of B-ring amino analogues of potent benzothiadiazine hepatitis C virus polymerase inhibitors” (J Med Chem, 2009) come the findings set out here.

Take `CC(C)CC[C@@]1(NCc2ccccc2)C(=O)C(C2=NS(=O)(=O)c3cc(NS(C)(=O)=O)ccc3N2)=C(O)c2ccccc21`: in data set [1], the bioavailability (usually the share of a dose that reaches the circulation, judged against a reference dose that is usually intravenous) came to 13.3%. Further, the IC50 (in general, the concentration at which inhibition is half-maximal) in [2] was found to be 10 nM; on Genome polyprotein it was 16 nM. The EC50 (as a rule, the concentration at which the effect is half-maximal) was determined as 16 nM with Hepatitis C virus [3], 68 nM in the data set on Hepatitis C virus [8], 15 nM in the data set with Hepatitis C virus [9] and 273 nM with Hepatitis C virus [10]. In addition, the clearance – broadly, the volume of plasma or blood freed of the substance per unit of time – in data set [4] is 19.3 mL/min/kg. The half-life (usually the time in which the quantity being followed falls by half) in [5] was 1.7 h. In data set [6], the AUC(0-inf) (usually the area under the concentration-time curve extrapolated to infinity) worked out at 600 ng·h/mL. Besides, the Cmax (commonly the peak of the concentration-time curve) in data set [7] came to 80 ng/mL. In addition, the concentration at 1 h in [11] was 3590 ng/g. Also, in data set [12], the concentration at 6 h is 2350 ng/g. Besides, in [13], the concentration at 12 h came out at 880 ng/g. For the same molecule, the Kp – broadly, the ratio of the level in a tissue or fluid to that in plasma or blood – at 1 h in data set [14] was found to be 12. Also, the Kp at 6 h in data set [15] stood at 6. Further, the Kp at 12 h in data set [16] turned out to be 3.

`CC(C)(C)CCC1(NCc2ccc3ccccc3c2)C(=O)C(C2=NS(=O)(=O)c3cc(NS(C)(=O)=O)ccc3N2)=C(O)c2ccccc21` (configuration not stated) yielded a bioavailability in data set [1] of 28.1%. Besides, the IC50 in data set [2] was found to be 23 nM. The EC50 with Hepatitis C virus [3] was 16 nM. Moreover, the clearance in [4] was 23.3 mL/min/kg. In data set [5], this molecule showed a half-life of 2.2 h. Also, the area under the curve AUC(0-inf) in data set [6] is 1020 ng·h/mL. Besides, the Cmax in data set [7] came out at 180 ng/mL.

On to `Cc1cccc(C)c1CN[C@]1(CCC(C)(C)C)C(=O)C(C2=NS(=O)(=O)c3cc(NS(C)(=O)=O)ccc3N2)=C(O)c2ccccc21`, for which, in [1], the bioavailability was determined as 55.9%. Also, the IC50 in data set [2] came out at 16 nM; on Genome polyprotein, 19 nM. Besides, in [4], the clearance was 11.7 mL/min/kg. Further, the half-life in data set [5] was 3.1 h. Further, the AUC(0-inf) in [6] worked out at 4210 ng·h/mL. Further, the Cmax in data set [7] was 620 ng/mL. Besides, the EC50 in the data set on Hepatitis C virus [8] is 10 nM; with Hepatitis C virus [9], 6 nM; in the data set on Hepatitis C virus [10], 270 nM. In [11], the concentration at 1 h turned out to be 5860 ng/g. Further, the concentration at 6 h in [12] came out at 4360 ng/g. Moreover, in data set [13], the concentration at 12 h came out at 2110 ng/g. In [14], the Kp at 1 h came out at 12. In data set [15], the Kp at 6 h is 15. In [16], the Kp at 12 h worked out at 11.

Turning to `CC(C)(C)CCC1(NCc2ccccc2N)C(=O)C(C2=NS(=O)(=O)c3cc(NS(C)(=O)=O)ccc3N2)=C(O)c2ccccc21` (configuration not stated), the bioavailability in [1] came to 8.9%. Moreover, the IC50 in [2] is 17 nM. Moreover, the EC50 with Hepatitis C virus [3] came out at 8 nM. Moreover, the clearance in data set [4] was 20 mL/min/kg. In data set [5], this molecule showed a half-life of 2.2 h. Besides, the AUC(0-inf) in [6] was determined as 410 ng·h/mL. This molecule also registered a Cmax in data set [7] of 80 ng/mL.
